Laboratory results from ChEMBL document CHEMBL1147162, “Synthesis, pharmacological evaluation and electrochemical studies of novel 6-nitro-3,4-methylenedioxyphenyl-N-acylhydrazone derivatives: Discovery of LASSBio-881, a new ligand of cannabinoid receptors” (2007).
Active and inactive are the calls of the source.

System: Lymphocyte
Test: Inhibition of lymphocyte proliferation
Assay type: functional, cell-based
Details: not given
Summary of the method: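 Nylon wool-enriched splenic T cells in supplemented DMEM + 1% nutridoma were cultured in triplicate with soluble anti-CD3 (2% v/v 145.2C11) and PMA 0.5 ng/mL plus compound for 3 days at 37 °C in 7% CO2. [3H]thymidine (1.0 µCi/well) was added for the last 18 h and incorporation counted; at least 3 experiments.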

SMILES	Activity
CC(C)(C)c1cc(/C=N/NC(=O)c2cc3c(cc2[N+](=O)[O-])OCO3)cc(C(C)(C)C)c1O	Active

System: T-cell
Test: Induction of anti CD3-stimulated T-lymphocyte necrosis after 48 hrs
Assay type: functional
Details: not given
Summary of the method: (§1)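 Nylon wool-enriched mouse splenic T cells (10^6/mL, DMEM + 1% nutridoma) were stimulated with anti-CD3 (145.2C11) plus PMA, with or without compound at 10 µM, for 48 h at 37 °C in 7% CO2. They were stained with FITC-annexin V (apoptosis) and 7-AAD (necrosis) and analysed by flow cytometry. Runs were in triplicate with at least 3 experiments.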

SMILES	Activity
CC(C)(C)c1cc(/C=N/NC(=O)c2cc3c(cc2[N+](=O)[O-])OCO3)cc(C(C)(C)C)c1O	0%
CCCCC/C=C\C/C=C\C/C=C\C/C=C\CCCC(=O)NCCO [ANANDAMIDE]	0.1%

System: Radical scavenging activity
Test: Antioxidant activity assessed as DPPH radical scavenging activity at 0.1 mM
Assay type: functional
Details: not given

SMILES	Activity
CC(C)(C)c1cc(/C=N/NC(=O)c2cc3c(cc2[N+](=O)[O-])OCO3)cc(C(C)(C)C)c1O	32%
O=C(N/N=C/c1ccccc1)c1cc2c(cc1[N+](=O)[O-])OCO2	7.49%
CC(C)(C)c1cc(/C=N/NC(=O)c2ccc3c(c2)OCO3)cc(C(C)(C)C)c1O	45.7%

System: T-cell
Test: Induction of anti CD3-stimulated T-lymphocyte apoptosis after 48 hrs
Assay type: functional
Details: not given
Summary of the method: as §1

SMILES	Activity
CC(C)(C)c1cc(/C=N/NC(=O)c2cc3c(cc2[N+](=O)[O-])OCO3)cc(C(C)(C)C)c1O	43.8%
CCCCC/C=C\C/C=C\C/C=C\C/C=C\CCCC(=O)NCCO [ANANDAMIDE]	50.8%

System: not listed separately
Test: Antioxidant activity assessed as hydroxyl radical degradation at 0.5 mM
Assay type: functional
Details: not given
Summary of the method: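 2-Deoxy-D-ribose (10 mM) was incubated with Hepes pH 7.2 (10 mM), compound in DMSO (0.5 mM) and H2O2 (1 mM) for 1 h at 37 °C, started with Fe(NH4)2(SO4)2 10 µM. Results are % degradation vs vehicle.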

SMILES	Activity
CC(C)(C)c1cc(/C=N/NC(=O)c2cc3c(cc2[N+](=O)[O-])OCO3)cc(C(C)(C)C)c1O	84.6%
O=C(N/N=C/c1ccccc1)c1cc2c(cc1[N+](=O)[O-])OCO2	83.2%
CC(C)(C)c1cc(/C=N/NC(=O)c2ccc3c(c2)OCO3)cc(C(C)(C)C)c1O	85.2%

System: not listed separately
Test: Antioxidant activity assessed as superoxide degradation at 0.25 mM
Assay type: functional
Details: not given
Summary of the method: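 The reaction was started with xanthine oxidase (~0.2 U/mL). Cytochrome c reduction was read spectrophotometrically at the Soret band as ΔA/min; % degradation is relative to vehicle.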

SMILES	Activity
CC(C)(C)c1cc(/C=N/NC(=O)c2cc3c(cc2[N+](=O)[O-])OCO3)cc(C(C)(C)C)c1O	-2.9%
O=C(N/N=C/c1ccccc1)c1cc2c(cc1[N+](=O)[O-])OCO2	19.6%

System: Rattus norvegicus
Test: Antiinflammatory activity against carrageenan-induced paw edema in Wistar rat at 300 umol/kg, po after 3 hrs
Assay type: functional
Details: not given
Summary of the method: (§2)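 Fasted Wistar rats of both sexes (150–200 g) were dosed orally at 300 µmol/kg in 5% arabic gum in saline. One hour later they were injected subplantar with 0.1 mg/paw carrageenan, with saline in the contralateral paw. Paw volume was read by plethysmometer 3 h later as the difference between the paws. Results are % inhibition vs vehicle; ID50 is also given.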

SMILES	inhibition in vivo at 300 µmol/kg
O=C(N/N=C/c1ccco1)c1cc2c(cc1[N+](=O)[O-])OCO2	4.1%
O=C(N/N=C/c1ccncc1)c1cc2c(cc1[N+](=O)[O-])OCO2	13.3%
CC(C)(C)c1cc(/C=N/NC(=O)c2cc3c(cc2[N+](=O)[O-])OCO3)cc(C(C)(C)C)c1O	31.7%
O=C(N/N=C/c1ccc[nH]1)c1cc2c(cc1[N+](=O)[O-])OCO2	20.9%
CS(=O)(=O)Nc1ccc([N+](=O)[O-])cc1Oc1ccccc1 [NIMESULIDE]	57.5%
O=C(N/N=C/c1cccs1)c1ccc2c(c1)OCO2	29.7%
O=C(N/N=C/c1cccs1)c1cc2c(cc1[N+](=O)[O-])OCO2	3.4%
O=C(N/N=C/c1ccccn1)c1cc2c(cc1[N+](=O)[O-])OCO2	22.8%
O=C(N/N=C/c1ccccc1)c1cc2c(cc1[N+](=O)[O-])OCO2	3.5%
CC(C)(C)c1cc(/C=N/NC(=O)c2ccc3c(c2)OCO3)cc(C(C)(C)C)c1O	36.4%

System: Rattus norvegicus
Test: Antiinflammatory activity against carrageenan-induced paw edema in Wistar rat
Assay type: functional
Details: read-out: ID50 (the source's name)
Summary of the method: as §2

SMILES	ED50
CC(C)(C)c1cc(/C=N/NC(=O)c2cc3c(cc2[N+](=O)[O-])OCO3)cc(C(C)(C)C)c1O	195 µmol/kg
CS(=O)(=O)Nc1ccc([N+](=O)[O-])cc1Oc1ccccc1 [NIMESULIDE]	22.7 µmol/kg
O=C(N/N=C/c1cccs1)c1ccc2c(c1)OCO2	14.3 µmol/kg
CC(C)(C)c1cc(/C=N/NC(=O)c2ccc3c(c2)OCO3)cc(C(C)(C)C)c1O	96.5 µmol/kg

System: Mus musculus
Test: Antiinflammatory activity against TPA-induced ear edema in Swiss mouse at 300 umol/kg, po after 6 hrs
Assay type: functional
Details: not given
Summary of the method: (§3)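 Fasted Swiss mice received an oral dose of 300 µmol/kg (5% arabic gum suspension) 1 h before topical challenge on the right ear (20 µl acetone): AA 500 µg/ear or TPA 2 µg/ear. The left ear got acetone. Ears were weighed from 7 mm punches 1 h after AA or 6 h after TPA. Inhibition = (C−T)/C×100 vs vehicle.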

SMILES	inhibition in vivo at 300 µmol/kg
CC(C)(C)c1cc(/C=N/NC(=O)c2cc3c(cc2[N+](=O)[O-])OCO3)cc(C(C)(C)C)c1O	24.1%
CS(=O)(=O)Nc1ccc([N+](=O)[O-])cc1Oc1ccccc1 [NIMESULIDE]	-10.6%
O=C(N/N=C/c1cccs1)c1ccc2c(c1)OCO2	-10.5%
CC(C)(C)c1cc(/C=N/NC(=O)c2ccc3c(c2)OCO3)cc(C(C)(C)C)c1O	-19.6%

System: Mus musculus
Test: Antiinflammatory activity against AA-induced ear edema in Swiss mouse at 300 umol/kg, po after 1 hr
Assay type: functional
Details: not given
Summary of the method: as §3

SMILES	inhibition in vivo at 300 µmol/kg
CC(C)(C)c1cc(/C=N/NC(=O)c2cc3c(cc2[N+](=O)[O-])OCO3)cc(C(C)(C)C)c1O	36%
CS(=O)(=O)Nc1ccc([N+](=O)[O-])cc1Oc1ccccc1 [NIMESULIDE]	100%
O=C(N/N=C/c1cccs1)c1ccc2c(c1)OCO2	-1.6%
CC(C)(C)c1cc(/C=N/NC(=O)c2ccc3c(c2)OCO3)cc(C(C)(C)C)c1O	26.7%

System: Mus musculus
Test: Antihyperalgesic effect against formalin-induced pain in mouse at 100 umol/kg, po assessed as licking activity in neurogenic phase
Assay type: functional
Details: not given
Summary of the method: (§4)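 Mice injected subplantar in one hind paw with 20 µL 2.5% formalin; compounds given orally at 100 µmol/kg in 5% arabic gum 60 min before. Time spent licking or biting the injected paw was recorded, with the neurogenic phase at 0–5 min and the inflammatory phase at 15–30 min. Percent inhibition is vs vehicle (ANOVA/Dunnett).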

SMILES	inhibition in vivo at 100 µmol/kg
CC(C)(C)c1cc(/C=N/NC(=O)c2cc3c(cc2[N+](=O)[O-])OCO3)cc(C(C)(C)C)c1O	44.5%
CS(=O)(=O)Nc1ccc([N+](=O)[O-])cc1Oc1ccccc1 [NIMESULIDE]	9.3%
O=C(N/N=C/c1cccs1)c1ccc2c(c1)OCO2	17.9%
O=C(N/N=C/c1ccccc1)c1cc2c(cc1[N+](=O)[O-])OCO2	-21.1%
CC(C)(C)c1cc(/C=N/NC(=O)c2ccc3c(c2)OCO3)cc(C(C)(C)C)c1O	4.1%

System: Mus musculus
Test: Antihyperalgesic effect against formalin-induced pain in mouse at 100 umol/kg, po assessed as licking activity in inflammatory phase
Assay type: functional
Details: not given
Summary of the method: as §4

SMILES	inhibition in vivo at 100 µmol/kg
CC(C)(C)c1cc(/C=N/NC(=O)c2cc3c(cc2[N+](=O)[O-])OCO3)cc(C(C)(C)C)c1O	13.4%
CS(=O)(=O)Nc1ccc([N+](=O)[O-])cc1Oc1ccccc1 [NIMESULIDE]	70.3%
O=C(N/N=C/c1cccs1)c1ccc2c(c1)OCO2	48.6%
O=C(N/N=C/c1ccccc1)c1cc2c(cc1[N+](=O)[O-])OCO2	1.5%
CC(C)(C)c1cc(/C=N/NC(=O)c2ccc3c(c2)OCO3)cc(C(C)(C)C)c1O	3.1%

System: Mus musculus
Test: Antinociceptive activity in Swiss mouse at 100 umol/kg, po assessed as increase in latency time
Assay type: functional, organism-based
Details: not given
Summary of the method: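 Hot plate held at 55 ± 1 °C. Swiss mice of both sexes (18–25 g), fasted 8 h, were given 100 µmol/kg orally. Latency to first paw licking or jumping was read at 0, 30, 60, 90 and 120 min, with a 25 s cut-off. Morphine 39.5 µmol/kg was the positive control; n = 7–10.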

SMILES	Activity
CC(C)(C)c1cc(/C=N/NC(=O)c2cc3c(cc2[N+](=O)[O-])OCO3)cc(C(C)(C)C)c1O	Active

Target: Cannabinoid receptor 1 (Mus musculus) (UniProt P47746)
Test: Displacement of [3H]SR141716A from CB1 cannabinoid receptor in Swiss mouse brain homogenate
Assay type: tissue-based
Details: not given
Summary of the method: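 Swiss mouse (30–40 g) whole-brain membranes, 160 µg protein, were incubated with 10 nM [3H]SR141716A plus PMSF (FAAH inhibitor) in Tris/EDTA/MgCl2 buffer with fatty acid-free BSA, pH 7.4, for 1 h at 30 °C. Nonspecific binding was set with 100 µM AM281. Samples were filtered on PEI-treated filters and counted by scintillation; n = 5 animals.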

Cannabinoid receptor 1 (Mus musculus), sequence (P47746 whole entry): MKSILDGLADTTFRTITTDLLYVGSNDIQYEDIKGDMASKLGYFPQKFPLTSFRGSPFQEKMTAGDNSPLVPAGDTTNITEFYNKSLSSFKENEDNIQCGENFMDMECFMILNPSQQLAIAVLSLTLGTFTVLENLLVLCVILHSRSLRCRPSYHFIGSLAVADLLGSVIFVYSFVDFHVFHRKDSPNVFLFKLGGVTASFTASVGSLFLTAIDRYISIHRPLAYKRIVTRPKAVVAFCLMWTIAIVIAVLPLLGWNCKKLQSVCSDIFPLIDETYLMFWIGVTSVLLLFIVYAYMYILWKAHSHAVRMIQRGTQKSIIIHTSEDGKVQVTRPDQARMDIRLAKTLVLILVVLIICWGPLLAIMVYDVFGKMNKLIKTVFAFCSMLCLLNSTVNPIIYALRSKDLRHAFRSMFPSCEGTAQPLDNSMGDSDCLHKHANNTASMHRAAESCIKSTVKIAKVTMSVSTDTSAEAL

SMILES	Activity
CC(C)(C)c1cc(/C=N/NC(=O)c2cc3c(cc2[N+](=O)[O-])OCO3)cc(C(C)(C)C)c1O	71%
